pIC50: −log10 of the molar value. The source made the active and inactive calls. The rule behind the calls is not given here.
What was measured:
[1] = tested on: NCI-H187; assay: Cytotoxicity against human NCI-H187 cells by resazurin microplate assay; format: functional, cell-based
In short: (§1)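 Resazurin microplate assay on human tumour cell lines: KB (oral epidermoid carcinoma), MCF-7 (breast cancer) and NCI-H187 (small-cell lung cancer).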

[2] = tested on: KB; assay: Cytotoxicity against human KB cells by resazurin microplate assay; format: functional, cell-based; in short: as §1
[3] = tested on: Vero; assay: Cytotoxicity against african green monkey Vero cells after 8 days by green fluorescent protein microplate assay; format: cell-based; conditions: Chlorocebus sabaeus, 192 h
In short: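 Vero cells (African green monkey kidney fibroblasts); cytotoxicity read by green fluorescent protein microplate assay (GFPMA).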

[4] = tested on: MCF7; assay: Cytotoxicity against human MCF7 cells by resazurin microplate assay; format: functional, cell-based; in short: as §1
[5] = tested on: Plasmodium falciparum; assay: Antimalarial activity against Plasmodium falciparum K1; format: functional, organism-based
[6] = tested on: Mycobacterium tuberculosis; assay: Antituberculosis activity against Mycobacterium tuberculosis H37Ra; format: functional, organism-based
[7] = tested on: Candida albicans; assay: Antifungal activity against Candida albicans; format: functional, organism-based
[8] = tested on: Pyricularia grisea; assay: Antifungal activity against Magnaporthe grisea; format: functional, organism-based

With `Cc1c2ccncc2c(C)c2c1[nH]c1ccccc12` [ELLIPTECINE] the pIC50 [1] was 5.44, the pIC50 [2] was 5.60 and the pIC50 [3] was 5.26.
Work on `C=C1CC[C@H](O)[C@@]2(C)CC[C@H](C(C)(C)O)C[C@H]12` yielded a pIC50 [1] of under 3.68, a pIC50 [4] of under 3.68 and a pIC50 [2] of under 3.68. For the same compound, the pIC50 [3] was under 3.68, the Activity [5] was “inactive” and the Activity [6] was “inactive”. The Activity [7] was “inactive” and the Activity [8] was “inactive”.
`C=C1CCC(=O)[C@@]2(C)CC[C@H](C(C)(C)O)C[C@H]12` showed a pIC50 [1] of 4.96, a pIC50 [4] of 4.70 and a pIC50 [2] of 4.49. For the same compound, the pIC50 [3] was 4.49, the Activity [5] was “inactive” and the Activity [6] was “inactive”. For the same compound, the Activity [7] was “inactive” and the Activity [8] was “inactive”.
In the case of `COc1cccc2c1C(=O)c1c(O)c3c(c(O)c1C2=O)C[C@@](O)(C(=O)CO)C[C@@H]3O[C@H]1C[C@H](N)[C@H](O)[C@H](C)O1` [DOXORUBICIN], the pIC50 [1] was 6.60 and the pIC50 [2] was 6.55.
With `O=C1O[C@H](/C=C/CO)[C@@H](O)/C1=C\C=C\CO` [EUTYPELLIN B] the pIC50 [1] was 3.69, the pIC50 [4] was under 3.66 and the pIC50 [2] was 3.84. For the same compound, the pIC50 [3] was under 3.66, the Activity [5] was “inactive” and the Activity [6] was “inactive”. The Activity [7] was “inactive” and the Activity [8] was “inactive”.
`O=C/C=C/C=C1/C(=O)O[C@H](/C=C/CO)[C@H]1O` [EUTYPELLIN A] gave a pIC50 [1] of 4.92, a pIC50 [4] of 4.08 and a pIC50 [2] of 4.42. For the same compound, the pIC50 [3] was 4.06, the Activity [5] was “inactive” and the Activity [6] was “inactive”. The Activity [7] was “inactive” and the Activity [8] was “inactive”.

From ChEMBL document CHEMBL1154263, “Gamma-lactones and ent-eudesmane sesquiterpenes from the endophytic fungus Eutypella sp. BCC 13199” (J Nat Prod, 2009)
